The values that follow come from ChEMBL document CHEMBL4385601, “Anti-Zika Activity of a Library of Synthetic Carbohydrate Receptors” (J Med Chem, 2019).

The structures appear in SMILES notation. Calls of active or inactive are those of the source. No cut-off for these calls is given here.

Data set [1] has as its system Zika virus. The data set is described as follows: Antiviral activity against Zika virus harboring subgenomic GFP replicon infected in African green monkey Vero cells assessed as reduction in viral infection at 100 uM preincubated for 30 mins followed by viral infection and measured after 72 hrs. It is filed as functional, organism-based. (A replicon is a self-replicating genome or part of one, used to study replication in cells.)

In data set [2] the test system is Zika virus. Kind of data set: Antiviral activity against Zika virus harboring subgenomic GFP replicon infected in African green monkey Vero cells assessed as reduction in viral infection preincubated for 30 mins followed by viral infection and measured after 72 hrs. It is filed as functional, organism-based. An outline of the steps:
(§1)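 Vero or HeLa cells (DMEM, 10% FBS) at 5,000/well were pretreated 30 min at room temperature; compound came from 10 mM DMSO stock diluted in medium. Cells were infected with reporter particles (ZIKV C-prM-E carrying a WNV GFP replicon) at a dose giving up to 1000 GFP+ cells/well. After 72 h at 37 °C, whole-well GFP+ counts were normalised to DMSO-treated infected cells. Wells were run in duplicate/triplicate, three experiments; IC50 taken from curve fits.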

Data set [3] in a line: Binding affinity to beta mannose in CD2Cl2 by NMR analysis.
The nature of data set [4]: Binding affinity to alpha mannose in CD2Cl2 by NMR analysis.
A short description of data set [5]: Cytotoxicity against human HeLa cells assessed as reduction in cell viability measured after 72 hrs by Celltiter-Glo luminescence assay. It is filed as cell-based. The settings on record: read-out: TC50. An outline of the steps:
(§2)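 Vero or HeLa cells at 5,000/well were exposed to compound in duplicate for 72 h at 37 °C. Viability was read as cellular ATP by CellTiter-Glo luminescence and normalised to DMSO-treated cells as 100%. TC50 came from 4-parameter sigmoidal logistic fits.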
In general terms: Cellular ATP, detected with luciferase, serves as a proxy for viable cell number.

In data set [6] the test system is Zika virus. The data set is described as follows: Antiviral activity against Zika virus harboring subgenomic GFP replicon infected in African green monkey Vero cells assessed as reduction in viral infection treated 4 hrs post-infection and measured 72 hrs post-infection. It is filed as functional, organism-based. An outline of the steps:
(§3)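 Vero cells were infected with a predetermined dose of ZIKV GFP reporter virus particles. Compound was added 4 h or 24 h after infection. Plates were fixed 72 h post-infection and GFP+ cells per well counted by whole-well imaging.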

The test system of data set [7] is Zika virus. Kind of data set: Antiviral activity against Zika virus harboring subgenomic GFP replicon infected in African green monkey Vero cells assessed as reduction in viral infection treated 24 hrs post-infection and measured 72 hrs post-infection. It is filed as functional, organism-based. The method, boiled down: as §3
The nature of data set [8]: Cytotoxicity against African green monkey Vero cells assessed as reduction in cell viability measured after 72 hrs by Celltiter-Glo luminescence assay. To be noted: chlorocebus sabaeus, read-out: TC50. It is filed as cell-based. An outline of the steps:
as §2

The test system of data set [9] is Zika virus. Kind of data set: Antiviral activity against Zika virus harboring subgenomic GFP replicon infected in human HeLa cells assessed as reduction in viral infection preincubated for 30 mins followed by viral infection and measured after 72 hrs. It is filed as functional, organism-based. An outline of the steps: as §1
Data set [10] concerns Zika virus. Kind of data set: Antiviral activity against Zika virus PRVABC-59 infected in African green monkey Vero cells assessed as reduction in viral infection up to 200 uM pretreated for 30 mins followed by viral infection and measured by 4G2 antibody based assay. It is filed as functional, organism-based. An outline of the steps: (§4)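 Vero cells at 7,500/well were pretreated with compound for 30 min at room temperature. They were then infected with PRVABC59 at a titration-set dose giving ~2000-3000 infected cells/well. Cells were fixed and stained with 4G2 anti-envelope antibody plus Alexa 488 secondary. Whole wells were imaged and positive cells counted, in triplicate wells, with the experiment repeated. Microscopy images were taken with DAPI nuclear counterstain.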

Data set [11] deals with Zika virus. The data set is described as follows: Antiviral activity against Zika virus PRVABC-59 infected in African green monkey Vero cells assessed as reduction in viral infection at 200 uM pretreated for 30 mins followed by viral infection and measured by DAPI staining-based fluorescence microscopic method. It is filed as functional, organism-based. The method, boiled down: as §4

The subject of data set [12] is Vero. The data set is described as follows: Inhibition of envelope glycoprotein N154Q mutant in Zika virus infected in African green monkey Vero cells assessed as reduction in viral infection up to 200 uM pretreated for 30 mins followed by viral infection and measured 72 hrs post-infection. It is filed as cell-based. An outline of the steps: (§5)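 N154Q reporter particles were made by transfecting 293T cells 1:1 with C-prME-N154Q and subgenomic WNV GFP replicon plasmids, harvested at 48 h. Vero cells were pretreated with compound for 30 min at room temperature, then infected with wild-type or N154Q particles. GFP+ cells per well were counted from whole-well images at 72 h; mean ±SD of triplicate wells.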

Data set [13] relates to Zika virus. Kind of data set: Antiviral activity against Zika virus PRVABC-59 infected in African green monkey Vero cells assessed as reduction in viral infection at 8 uM pretreated for 30 mins followed by viral infection and measured by DAPI staining-based fluorescence microscopic method. It is filed as functional, organism-based. An outline of the steps: as §4
Data set [14] deals with Vero. Kind of data set: Inhibition of envelope glycoprotein N154Q mutant in Zika virus infected in African green monkey Vero cells assessed as reduction in viral infection up to 8 uM pretreated for 30 mins followed by viral infection and measured 72 hrs post-infection. It is filed as cell-based. An outline of the steps:
as §5

Data set [15] is described as follows: Therapeutic index, ratio of TC50 for African green monkey Vero cells to IC50 for Zika virus harboring subgenomic GFP replicon infected in African green monkey Vero cells. It is filed as toxicity. The settings on record: read-out: TI.
Data set [16] has as its system Zika virus. The data set is described as follows: Antiviral activity against Zika virus PRVABC-59 infected in African green monkey Vero cells assessed as reduction in viral infection up to 8 uM pretreated for 30 mins followed by viral infection and measured by 4G2 antibody based assay. It is filed as functional, organism-based. The method, boiled down:
as §4

Where [17] appears, read: Zika virus, Vero, read-out: IC50.

One may read the IC50 as the concentration needed to halve the response being measured. For `Cn1ccnc1CNCc1cc(CNCc2nccn2C)cc(-c2cc(CNCc3nccn3C)cc(CNCc3nccn3C)c2)c1`, the result in the data set on Zika virus [1] was Active. In addition, in the data set on Zika virus [2] (setting [17]), the IC50 is greater than 100000 nM. In addition, the values for the Ka in [3] and in [4] were 5.9 ×10² /M and 4.4 ×10³ /M, respectively.
Consider `C(=N\Cc1cc(C/N=C/c2ccc[nH]2)cc(-c2cc(C/N=C/c3ccc[nH]3)cc(C/N=C/c3ccc[nH]3)c2)c1)/c1ccc[nH]1`, for which the outcome with Zika virus [1] was Active. In addition, the IC50 is 1360 nM in the data set on Zika virus [2] (setting [17]) and 3060 nM with Zika virus [9]. Also, the CC50 at 72 h in data set [5] was found to be 17600 nM; in data set [8] it was 46.1 µM. Besides, the Ka in data set [3] is 2.4 ×10³ /M; in data set [4] it was 3 ×10³ /M. The result in the data set with Zika virus [6] and in the data set with Zika virus [7] was inactive.
As to `O=C(NCc1cc(CNC(=O)c2ccco2)cc(-c2cc(CNC(=O)c3ccco3)cc(CNC(=O)c3ccco3)c2)c1)c1ccco1`, the outcome in the data set with Zika virus [1] was Active. For the same compound, the concentration for half-maximal inhibition (IC50) entry in the data set with Zika virus [2] (vero) is listed as “Nd(Insoluble)”.
For the compound `C(=N\Cc1cc(C/N=C/c2cccs2)cc(-c2cc(C/N=C/c3cccs3)cc(C/N=C/c3cccs3)c2)c1)/c1cccs1`, the outcome in the data set with Zika virus [1] was Active. For the same compound, in the data set on Zika virus [2] (setting [17]), the IC50 was greater than 100000 nM. Besides, the Ka entry in data set [3] and in data set [4] was “inactive” in each case.
Regarding `O=C(NCc1cc(CNC(=O)c2cccs2)cc(-c2cc(CNC(=O)c3cccs3)cc(CNC(=O)c3cccs3)c2)c1)c1cccs1`, in the data set on Zika virus [1], the outcome was Active. Moreover, the half-inhibitory concentration (IC50) with Zika virus [2] (setting [17]) is greater than 100000 nM.
As for `c1coc(CNCc2cc(CNCc3ccco3)cc(-c3cc(CNCc4ccco4)cc(CNCc4ccco4)c3)c2)c1`, the outcome with Zika virus [1] was Active. Further, the IC50 in the data set with Zika virus [2] (setting [17]) was 1130 nM; in the data set with Zika virus [9], 350 nM. In addition, the CC50 at 72 h amounted to 2510 nM in data set [5] and 5.43 µM in data set [8]. Also, the Ka in [3] came out at 5.4 ×10¹ /M; in data set [4] it was 1.1 ×10² /M. Further, the outcome in the data set with Zika virus [6] and in the data set on Zika virus [7] was inactive.
Turning to `c1csc(CNCc2cc(CNCc3cccs3)cc(-c3cc(CNCc4cccs4)cc(CNCc4cccs4)c3)c2)c1`, the result in the data set on Zika virus [1] was Active. The IC50 in the data set with Zika virus [2] (setting [17]) worked out at 1310 nM; in the data set with Zika virus [9], 560 nM. In addition, the CC50 at 72 h in [5] was determined as 2470 nM; in data set [8], 4.12 µM. In addition, in [3], the Ka result is “inactive”. The outcome in the data set with Zika virus [6] and in the data set with Zika virus [7] was inactive. In [4], the Ka came out at 1.4 ×10² /M.
With `c1coc(CNCc2cc(CNCc3ccco3)cc(-c3cc(CNCc4ccco4)cc(Cn4cc(COCCOCCOCCOCc5cn(Cc6cc(CNCc7ccco7)cc(-c7cc(CNCc8ccco8)cc(CNCc8ccco8)c7)c6)nn5)nn4)c3)c2)c1`, in the data set on Zika virus [1], the result was Active. Besides, the IC50 amounted to 12400 nM with Zika virus [2] (setting [17]) and 1370 nM in the data set with Zika virus [9]. Further, the CC50 at 72 h in data set [5] is 2220 nM; in [8], 51.5 µM.
On to `C(=N\Cc1cc(C/N=C/c2ccco2)cc(-c2cc(C/N=C/c3ccco3)cc(C/N=C/c3ccco3)c2)c1)/c1ccco1`, for which the outcome with Zika virus [1] was Active. In the data set on Zika virus [2] (setting [17]), the IC50 is greater than 100000 nM. The values for the Ka in [3] and in data set [4] were 3.7 ×10¹ /M and 2 ×10² /M, respectively.
With `NCc1cc(CN)cc(-c2cc(CN)cc(CN)c2)c1`, the outcome in the data set on Zika virus [1] was Active. Further, the IC50 in the data set with Zika virus [2] (setting [17]) was greater than 100000 nM.
Take `Cc1ccc(C(=O)Nc2ccc(S(=O)(=O)O)c3cc(S(=O)(=O)O)cc(S(=O)(=O)O)c23)cc1NC(=O)c1cccc(NC(=O)Nc2cccc(C(=O)Nc3cc(C(=O)Nc4ccc(S(=O)(=O)O)c5cc(S(=O)(=O)O)cc(S(=O)(=O)O)c45)ccc3C)c2)c1` [SURAMIN]: the Activity entry in the data set with Zika virus [2] was “Dose-dependent effect”. In the data set on Zika virus [2] (setting [17]), the IC50 stood at 44000 nM. In addition, the outcome in the data set on Zika virus [10] and with Zika virus [11] was Active. For the same compound, the outcome in the data set with Zika virus [6] and in the data set with Zika virus [7] was inactive. In data set [8], the CC50 at 72 h was greater than 200 µM. Also, the inhibition entry in the data set with Vero [12] is “Active”.
`c1c[nH]c(CNCc2cc(CNCc3ccc[nH]3)cc(-c3cc(CNCc4ccc[nH]4)cc(Cn4cc(COCCOCCOCCOCc5cn(Cc6cc(CNCc7ccc[nH]7)cc(-c7cc(CNCc8ccc[nH]8)cc(CNCc8ccc[nH]8)c7)c6)nn5)nn4)c3)c2)c1`: the result with Zika virus [13], in the data set on Zika virus [1] and in the data set on Zika virus [16] was Active. In addition, the inhibition entry with Vero [14] was “Active”. Besides, the IC50 with Zika virus [2] (setting [17]) was 160 nM; in the data set with Zika virus [9] it was 240 nM. The selectivity ratio in data set [15] is greater than 220. In addition, the CC50 at 72 h was 2480 nM in data set [5] and 36.2 µM in [8]. Further, the values for the Ka in data set [3] and in data set [4] were 1.7 ×10³ /M and 2.6 ×10³ /M, respectively. Further, the result in the data set on Zika virus [6] and with Zika virus [7] was inactive.
As for `c1c[nH]c(CNCc2cc(CNCc3ccc[nH]3)cc(-c3cc(CNCc4ccc[nH]4)cc(CNCc4ccc[nH]4)c3)c2)c1`, in the data set with Zika virus [1], the result was Active. The figures for the IC50 with Zika virus [2] (setting [17]) and in the data set on Zika virus [9] were 360 nM and 450 nM, respectively. Besides, the CC50 at 72 h in data set [5] turned out to be 2430 nM; in [8], 34.1 µM. Moreover, the Ka stood at 3.6 ×10⁴ /M in data set [3] and 1.4 ×10³ /M in data set [4]. Besides, the outcome with Zika virus [6] and in the data set on Zika virus [7] was inactive.
